# TNAP act mid DEA: activates human TNAP at intermediate phosphate acceptor concentration. activation factor at 20 µM. AID 813. P05186. purified TNAP, CDP-star luminescence, 100 mM DEA, 30 min; hits give high values; scale: 0 levamisole-inhibited, 1 vehicle-only enzyme. 64,000 tested, under 10 active;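 active = activation factor of at least 2 at 20 µM, relative to controls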
# Target sequence (P05186 whole entry, looked up): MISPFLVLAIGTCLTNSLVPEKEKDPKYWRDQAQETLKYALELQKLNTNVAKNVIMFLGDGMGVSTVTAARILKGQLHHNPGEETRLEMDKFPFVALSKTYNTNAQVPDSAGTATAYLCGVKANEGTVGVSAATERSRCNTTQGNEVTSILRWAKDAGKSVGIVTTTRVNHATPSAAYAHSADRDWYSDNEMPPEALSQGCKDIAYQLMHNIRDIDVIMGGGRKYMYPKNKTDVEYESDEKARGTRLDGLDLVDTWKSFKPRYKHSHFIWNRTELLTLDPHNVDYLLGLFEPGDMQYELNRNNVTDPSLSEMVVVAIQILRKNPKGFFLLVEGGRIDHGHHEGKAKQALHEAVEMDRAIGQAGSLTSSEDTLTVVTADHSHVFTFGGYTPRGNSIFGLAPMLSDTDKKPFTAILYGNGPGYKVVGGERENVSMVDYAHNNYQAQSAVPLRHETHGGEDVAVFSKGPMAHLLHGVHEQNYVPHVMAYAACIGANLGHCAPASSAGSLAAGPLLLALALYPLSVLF
# M1 antag: blocks the rat M1 muscarinic receptor response to acetylcholine; CHO-M1 cells, Fluo-4 calcium, ACh EC80 antagonist mode; hits give low values; B-score at 10 µM; actives 3.4% (n = 64,000);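 active = calcium fluorescence response, raw or row-and-column corrected B-score, differing from the plate sample mean either way at a set confidence level, mostly lower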
# M1 ag: M1 muscarinic receptor agonism | CHO-M1 cells, Fluo-4 calcium fluorescence, agonist mode; hits give high values | B-score at 10 µM | actives 3% (n = 64,000);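 active = fluorescence rise, raw or as B-score row- and column-corrected plate score, outside the 99.7% band of its plate's samples, either direction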
# D1 allo mod: allosteric modulators of human D1 dopamine receptor. P21728. HEK293 D1, CRE-luciferase, dopamine EC30 potentiation; actives deviate in either direction. B-score at 10 µM. actives 5.9% (n = 58,000);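 active = luminescence count or its row- and column-corrected plate score outside the 99.7% band of the plate's sample wells, on either side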
# S1P1 ag pot: S1P1 (human) agonism or agonism potentiation | P21453 | actives 0.57% (n = 56,000) | activation, % at 9.5 µM | S1P1 CRE-bla cells, forskolin, beta-lactamase FRET, potentiator mode; S1P1 agonist co-added at EC20, 2 nM; 100% = saturating reference agonist, 0% = basal | AID 449;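 active = activation above a cutoff set at the mean activation of all tested compounds plus 3 SD, cut at about 54% in these data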;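 note: forskolin at 4 µM as EC80 and the EC20 agonist is SEW2871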
# S1P3 agonist: S1P3 (human) receptor agonism; Q99500; S1P3 NFAT-BLA reporter cells, FRET ratio; relative to 1 µM S1P, basal subtracted; activation, % at 4.5 µM; actives 0.1% (n = 60,000);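 active = activation above the screen-wide mean plus 3 SD, cut at about 4.5% in these data, passing the limit was not always enough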
#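 Assay system: CHO cells stably expressing human S1P3, Gα16 and NFAT-β-lactamase reporter. Timing: overnight plating, 4 h compound 37 °C, 2 h substrate RT. Signal: β-lactamase FRET emission ratio 460/535 nm. Measure: percent activation versus median 1 µM S1P response, basal-subtracted, per plate. Repeats: primary screen single test, confirmation screen in triplicate.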
# Numbers stand for hits; n = inactive; x = no result shown. Shown are actives, neighbours in structure and some others; about 11% of the full set was active somewhere.
SMILES,TNAP act mid DEA,M1 antag,M1 ag,D1 allo mod,S1P1 ag pot,S1P3 agonist
COc1cc2nc(NCCN3CCOCC3)n3nc(-c4ccccc4)nc3c2cc1OC,n,n,n,n,n,n
CCCN1C2=NCCN2c2cc(C)c(C)cc21,n,n,n,n,n,n
Cc1ccc(Cl)c(OCC(=O)Nc2ccc3c(c2)OCCO3)c1,n,n,4.3,n,n,n
CCOC(=O)c1ccc(Nc2ncnc3nc[nH]c23)cc1,n,n,n,-5.9,x,x
COc1ccc2cc(C3(C)NC(=O)NC3=O)ccc2c1 (stereo not given),n,2.4,n,n,n,n
COc1ccccc1NC(=O)CN1C(=O)C2(OCCCO2)c2ccccc21,n,n,n,-2.6,n,n
CSCC[C@H](NC(=O)OC(C)(C)C)c1nnc(SCC=C(C)C)o1,n,n,n,n,n,n
CC(C)OP(=O)(c1ccc(N(C)C)cc1)C(O)c1c(Cl)cccc1Cl (stereo not given),n,n,n,n,n,n
Cn1nc(C(C)(C)C)cc1C(=O)NCc1ccc(N2CCCC2=O)cc1,n,n,n,x,56.5,n
Nc1nnc(CCC2CCCCC2)s1,n,n,n,x,n,n
O=C(CSc1nnnn1-c1ccccc1)CC(=O)Nc1ccc(Cl)cc1,n,n,n,x,n,n
C=CCn1c(SCC(=C)C)nc2c1c(=O)[nH]c(=O)n2C,n,n,n,6.6,n,n
c1ccc(C2=Nn3c(nnc3-c3cc(-c4ccccc4)n[nH]3)SC2)cc1,n,n,n,n,n,n
COc1cc(C(=O)NCc2ccco2)cc(OC)c1OC,n,n,n,n,n,n
C=C(C)Cn1c(N2CC(C)CC(C)C2)nc2c1c(=O)[nH]c(=O)n2C (stereo not given),n,n,n,6.96,n,n
O=C(Cn1cnc2ccccc21)OCC(=O)N1CCCc2ccccc21,n,n,-2.4,n,n,n
O=c1cc(-c2ccccc2)[nH]c2nc3ccccc3n12,n,n,n,-6.49,n,n
Cc1cc2nc(NC3=NCN(Cc4ccc5c(c4)OCO5)CN3)nc(C)c2cc1C,n,-5.08,n,x,n,n
Cc1c(C(=O)NCc2cccnc2)sc2nc(-c3ccccc3)cn12,n,n,n,n,n,n
COc1ccc(C(=O)NC(=O)Nc2cc(C)ccn2)cc1,n,n,n,-6,n,n
Cc1nnc(SCC(=O)N2CCN(Cc3ccccc3)CC2)s1,n,n,n,n,x,n
Cc1oc(-c2ccc3c(c2)OCCO3)cc1C(=O)O,n,n,n,-6.2,n,n
c1ccc(-c2ccc(-c3nc(-c4ccccn4)no3)cc2)cc1,n,n,n,-9.6,x,x
CCc1c(C)nc(N)n2c(SCC(=O)N3CCN(c4ccccc4OC)CC3)nnc12,n,n,n,n,n,n
Cc1ccc(-c2nc3ncccc3o2)cc1NC(=O)c1cc2ccccc2o1,n,n,n,n,n,n
SMILES,TNAP act mid DEA,M1 antag,M1 ag,D1 allo mod,S1P1 ag pot,S1P3 agonist
C(=C\c1ccccc1)/CN1CCN(c2ncnc3c2oc2ccccc23)CC1,n,n,6.9,n,x,x
CC1CCN(C(=O)CSc2nc3c(cnn3-c3ccccc3)c(=O)[nH]2)CC1,n,n,n,n,n,n
CCCCCCOC(=O)C(C#N)c1nc2ccccc2nc1N1CCOCC1 (stereo not given),n,n,n,n,n,n
CCc1nc(NCCN2CCOCC2)c2oc3ccccc3c2n1,n,n,n,3.2,n,n
Cc1[nH]c2ccc(C(=O)OCCN(C)C)cc2c1C,x,n,n,-4,n,n
N#Cc1c(N)nc2c(c1-c1ccccc1)CCCC2,n,n,n,x,n,n
O=C(Nc1cccnc1N1CCOCC1)c1cc2ccccc2oc1=O,n,n,n,4.2,x,x
COc1ccc(OC)c(C2=Nn3c(nnc3-c3cc(OC)c(OC)c(OC)c3)SC2)c1,n,n,3.3,n,n,n
CN(C)CCCNC(=O)C1CCNCC1,n,n,n,-3,n,n
